High-throughput results deposited in PubChem by several laboratories.
ABHD5 PLIN5 PPI: blocks binding of human ABHD5 to perilipin-5. inhibition, % at 4 µM. Q00G26+Q8WTS1. Split G. princeps luciferase complementation, luminescence, 4 h. AID 602281. actives 0.78% (n = 360,000);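 active = inhibition above the mean inhibition across every tested compound plus 3 SD, cut at about 22% in these data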
SENP1 inh: blocks the human SENP1 SUMO protease catalytic domain | AID 624204 | inhibition, % at 10 µM | recombinant SENP1 catalytic domain, CyPet-SUMO1-YPet FRET cleavage | actives 0.21% (n = 360,000);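 active = inhibition at least 30% at 10 µM, raw YFP signal under a set limit, fluorescence ratio 0.5 to 1.5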
Target sequence (Q9P0U3 419-644 limits assumed): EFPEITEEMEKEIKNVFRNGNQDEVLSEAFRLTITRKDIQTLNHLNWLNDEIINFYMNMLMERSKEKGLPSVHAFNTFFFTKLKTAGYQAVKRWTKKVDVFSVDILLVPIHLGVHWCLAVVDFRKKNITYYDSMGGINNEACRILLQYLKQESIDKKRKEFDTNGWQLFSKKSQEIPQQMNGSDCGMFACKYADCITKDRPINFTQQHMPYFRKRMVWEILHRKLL
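Test system: human SENP1 catalytic domain; medium: Tris pH 8 buffer plus EDTA, NaCl, BME, BSA, NP40, catalase; incubation: 50 min reaction at room temperature; technique: FRET, CFP and YFP emission; controls: no-enzyme low control and enzyme-plus-DMSO high control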
B2AR ag: activates human beta-2 adrenergic receptor causing internalization | P07550 | Am2.2-beta2AR cells, FAP receptor internalization, flow cytometry | response, % (test concentration not listed) | actives 0.43% (n = 340,000);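 active = response above a set limit, near 3 SD of response in nonfluorescent compounds, cut at about 42% in these data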
Target sequence (P07550 whole entry, looked up): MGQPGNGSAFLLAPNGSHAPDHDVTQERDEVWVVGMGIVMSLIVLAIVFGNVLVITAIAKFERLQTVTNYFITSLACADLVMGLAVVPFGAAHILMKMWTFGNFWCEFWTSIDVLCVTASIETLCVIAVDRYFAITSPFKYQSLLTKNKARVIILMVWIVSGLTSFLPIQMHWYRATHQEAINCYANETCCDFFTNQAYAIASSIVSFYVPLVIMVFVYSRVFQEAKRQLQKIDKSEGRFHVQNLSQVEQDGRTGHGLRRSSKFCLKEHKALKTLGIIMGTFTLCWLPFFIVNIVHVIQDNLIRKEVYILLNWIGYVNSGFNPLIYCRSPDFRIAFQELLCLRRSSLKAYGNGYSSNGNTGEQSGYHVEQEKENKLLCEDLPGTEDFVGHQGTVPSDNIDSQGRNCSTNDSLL
NadD inh: inhibitors of Staphylococcus aureus NadD | purified NadD enzyme, colorimetric absorbance read-out | inhibition, % at 20 µM | actives 0.78% (n = 360,000); in the data active = inhibition above about 26%
GRK2 aptamer HTS: blocks RNA aptamer binding to human GRK2. actives 0.59% (n = 330,000). inhibition of aptamer binding, % at 10 µM. bead flow cytometry, FAM-aptamer displacement from GRK2. AID 488847. P25098;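 active = inhibition of aptamer binding above 40%, roughly 3 SD of noise, on plates passing a quality check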;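 note: median bead fluorescence of bound FAM aptamer so fluorescent compounds give negative values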
Each line names hits and unclear results; the compound was inactive in the other large screens; ! = not active in a repeat. A selection: hits, their analogues and other compounds. The true share with any hit is near 2.5%.

O=C(c1ccc(OC2CCN(CCCc3ccccc3)CC2)cc1)N1CCCC1	none
CC(=O)C1=C(C)NC(SCC(=O)c2cc(Cl)ccc2Cl)=C(C#N)C1c1ccco1 (centres undefined)	ABHD5 PLIN5 PPI 22
CCOc1cc2c(c3c1C(c1ccccc1)N(S(=O)(=O)c1ccc(C)cc1)C3)C(=O)C=CC2=O (centres undefined)	NadD inh 46 (no result: B2AR ag, GRK2 aptamer HTS)
Cc1c(C(=O)N2CCCCC2)c(S(=O)(=O)N2CCC(C)CC2)c(C)n1C	none
Cc1oc(=O)cc(OCc2ccccc2)c1C	GRK2 aptamer HTS 45
CCOC(=O)N1CCN(C(=O)c2nn(C)c3c2CSc2ccccc2-3)CC1	none
O=C(CCCN1C(=O)/C(=C\c2cccs2)SC1=S)Nc1ccc(O)cc1C(=O)O	none
CCOC(=O)c1cccc(N2C(=O)C3C(C2=O)C2C=CC3C23CC3)c1 (centres undefined)	none
c1csc(C2Nc3cccc4cccc(c34)N2)c1	NadD inh 31
CCN(CC)S(=O)(=O)c1ccc(NC(=O)CNC2CCCCC2)cc1	none
COc1cccc(-c2sc3ccccc3c2-c2ccc(OCCN3CCCC3)cc2)c1	none
COc1ccc(CNC(=O)COC(=O)c2ccc(F)c(S(=O)(=O)N3CCCCC3)c2)cc1OC	none
Cc1cc(NC(=O)NC(=O)c2ccccc2F)no1	none
O=C(c1ccc(CSc2nc3ccncc3[nH]2)cc1)N1CCN(c2cccc(Cl)c2)CC1	none
Cc1cccc(C(=O)OCC(=O)N(CC(C)C)c2c(N)n(Cc3ccccc3)c(=O)[nH]c2=O)c1C	none (no result: GRK2 aptamer HTS)
Nc1ccc(Oc2ccc3nc(-c4ccccc4)c(-c4ccc([N+](=O)[O-])cc4)nc3c2)cc1	NadD inh 32
O=C(Nc1ccccc1N1CCCC1)c1cccc(-c2cc3ccccc3oc2=O)c1	none
CN1CCN(C2=Cc3cc(Cl)ccc3Sc3cc(F)ccc32)CC1	ABHD5 PLIN5 PPI 27 (no result: B2AR ag)
Cc1cccc(NC(=O)C2CCN(S(=O)(=O)c3c(C)noc3/C=C/c3ccco3)CC2)n1	ABHD5 PLIN5 PPI 23.0
CN(C)c1ccc(N/C=C/C(=O)c2ccc(F)cc2)cc1	SENP1 inh 67
O=C(CSc1nc(=O)[nH]c2c1CCCC2)Nc1ccc(F)cc1F	none
O=C(c1ccco1)N1CCN(C(=S)Nc2ccc(Br)cc2Cl)CC1	none
CCOC(=O)C1CCCN(C(=O)c2ccc(-c3ccc([N+](=O)[O-])cc3)o2)C1 (centres undefined)	none
O=C(NN1C(=O)/C(=C/c2cc([N+](=O)[O-])ccc2O)SC1=S)c1ccccc1O	none (no result: ABHD5 PLIN5 PPI, SENP1 inh, B2AR ag, NadD inh)
CC(=O)Nc1ccc(NC(=O)C(C)OC(=O)C23CC4CC(CC(Cl)(C4)C2)C3)cc1 (centres undefined)	none
O=C(c1cccc(-n2cccc2)c1)N1CCN(S(=O)(=O)c2ccccc2)CC1	GRK2 aptamer HTS 81.0
COc1cc(/C=C(\C#N)C(=O)Nc2ccccn2)ccc1O	none
CCNc1ccc(Br)cc(C(=O)/C=C/c2c(Cl)cccc2Cl)c1=O	ABHD5 PLIN5 PPI 44, NadD inh 56
CC1CCN(c2nc(-c3ccco3)c3c(c2C#N)CC(C)(C)OC3)CC1	ABHD5 PLIN5 PPI 22.8
CCn1c(C)c(C(=O)c2ccccc2)c(C#N)c1C(=O)O	none
N#CC(C#N)=C1C=CC=CN1/C(=C\c1ccccc1Cl)C(=O)c1ccccc1	B2AR ag 105
COc1ccc(-c2nn(-c3ccccc3)cc2/C=N/NC(=O)c2ccc(Br)o2)cc1	B2AR ag 60.9
CCOc1ccc(/C=C/C(=O)Nc2ccc(C(N)=O)cc2)cc1OC	none
O=C(CC1SC(N2CCCC2)=NC1=O)Nc1ccc(C(=O)N2CCN(c3cccc(Cl)c3)CC2)cc1 (centres undefined)	none
CCOc1ccc(C2Nc3cccc4cccc(c34)N2)cc1OC	none
C=CCn1c(O)c(N=NC(=S)Nc2ccccc2F)c2cc(S(=O)(=O)N3CCOCC3)ccc21	NadD inh 38
Cc1ccc(S(=O)(=O)/N=C2/NC(=O)/C(=C\c3cc(Br)cc(Br)c3O)S2)cc1	NadD inh 41
COCCN=c1scc(-c2ccco2)n1/N=C/c1ccc(O)c(O)c1O	NadD inh 39
O=C1C(=Cc2cn(-c3ccccc3)nc2-c2ccc(OCc3ccccc3)cc2)SC(=S)N1CCS(=O)(=O)O	NadD inh 50 (no result: B2AR ag, GRK2 aptamer HTS)
CC(C)(C)c1ccc(NC(=O)C2=CN3CCS(=O)(=O)N=C3C=C2)cc1	none
CO[C@@H]1CN(C)C(=O)c2ccc(NC(=O)C3CCCC3)cc2OC[C@@H](C)N(Cc2ccc(F)cc2)C[C@H]1C	none (no result: B2AR ag, NadD inh, GRK2 aptamer HTS)
C=C1CC2(CC(c3ccccc3)OC(c3ccccc3)C2)OC1=O (centres undefined)	ABHD5 PLIN5 PPI 23 (no result: GRK2 aptamer HTS)
Nc1ccc(OCCCc2c(N)nc(N)nc2N)cc1	NadD inh 44
Cc1cc(O)ccc1C1(c2ccc(O)cc2C)OC(=O)c2ccccc21	none
Cc1cc(NS(=O)(=O)c2ccc(NC(=O)/C=C/c3ccccc3)cc2)nc(C)n1	none
CCC1CCCCN1S(=O)(=O)c1ccc(C(=O)Nc2nnc(-c3cccs3)o2)cc1 (centres undefined)	NadD inh 41.7
CC(C)C[C@H]1CNC(=S)N1C[C@H]1CCCN1C[C@H](Cc1ccc(O)cc1)N1C[C@H](CC(C)C)N(CCc2ccccc2)C1=S	ABHD5 PLIN5 PPI 23 (no result: B2AR ag, GRK2 aptamer HTS)
CN=c1scc(C)n1/N=C/c1ccc(O)c(O)c1O	B2AR ag 69
N=c1n(CCN2CCCCC2)c2ccccc2n1CC(=O)c1ccc(Cl)c(Cl)c1	ABHD5 PLIN5 PPI 22
CCN(CC)CCOc1ccc(/C(=C(/Cl)c2ccccc2)c2ccccc2)cc1	ABHD5 PLIN5 PPI 51.1!
COC(=O)Cn1cc(/C=N/NC(=O)COc2cccc3cccnc23)c2ccccc21	B2AR ag 48
CN(C)Cc1cc(O)c(CN(C)C)cc1O	SENP1 inh 32
N=c1c(C(=O)NCc2ccc(F)cc2)cc2c(=O)n3ccccc3nc2n1Cc1ccco1	NadD inh 31
COc1ccc2[nH]c3c4c(ccc3c2c1)C(=O)C=CC4=O	B2AR ag 61.4 (no result: GRK2 aptamer HTS)
CCOc1ccc(OCCC(=O)NNC(=O)c2cc(OC)c(OC)c(OC)c2)cc1	B2AR ag 83.1
O=c1cc(N=Nc2ccc(Cl)cc2)[nH]c(=O)[nH]1	B2AR ag 51
Cc1ccc(S(=O)(=O)c2c(N)n(NC(=O)c3ccccc3C)c3nc4ccccc4nc23)cc1	none
COc1ccc(C2(C)NC(=O)N(CC(=O)c3cc(C)n(C4CC4)c3C)C2=O)cc1OC (centres undefined)	none
COc1ncnc2c1NC1=C(S2)C(=NCCC(=O)O)CC(C)(C)C1	SENP1 inh 52
